Where a SMILES comes first, the peptide text is derived from it. Bridges are numbered along the chain shown (N, C = ends). [ ]: non-standard residue; d: D form. dPen = CC(C)(S)[C@@H](N)C(=O)O
Tests used:
[1] = molecular target: Delta-type opioid receptor (Mus musculus, UniProt P32300); assay: Inhibitory concentration against delta opioid receptor of electrically induced smooth muscle contraction of mouse vas deferens; assay type: functional
Mu-type opioid receptor [2] = molecular target: Mu-type opioid receptor (Cavia porcellus, UniProt P97266); assay: Inhibitory concentration against electrically evoked contractions of guinea pig ileum longitudinal muscle-myenteric plexus; assay type: functional, tissue-based
Summary of the method: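 Longitudinal muscle-myenteric plexus strips from male Hartley guinea pigs (250–500 g) in oxygenated Krebs bicarbonate at 37 °C, 1-g tension. Transmural stimulation at 0.1 Hz, 0.4-ms pulses, supramaximal voltage. Cumulative agonist doses with 3 min contact each. Inhibition is relative to contraction height over the preceding 1 min.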

[3] = Selectivity ratio (GPI/MVD) of the compound; assay type: functional
Summary of the method: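 IC50 ratio GPI/MVD. GPI: guinea pig ileum strips, 1-g tension, 0.4-ms pulses. MVD: male ICR mouse vas deferens (25–40 g), Mg-free Krebs, 0.5-g tension, 2.0-ms pulses. Both tissues at 37 °C, 0.1 Hz, cumulative doses with 3 min contact. Hill-equation fit, ≥4 tissues each.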

[4] = test system: Opioid receptors; mu & delta; assay: Selectivity ratio (mu/delta) of the compound; assay type: protein assay
Mu-type opioid receptor [5] = molecular target: Mu-type opioid receptor (Rattus norvegicus, UniProt P33535); assay: Binding affinity towards mu opioid receptor was determined in rat brain using [3H]CTOP as radioligand; assay type: tissue-based
Summary of the method: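 Rat brain membranes washed in 50 mM Tris-HCl pH 7.4, preincubated 30 min at 25 °C. Competition against 0.5 nM [3H]CTOP, 10 analog concentrations over an 800-fold range, in peptidase-inhibitor buffer with BSA. Incubation 3 h at 25 °C. Nonspecific binding defined by 10 μM naltrexone. Bound ligand filtered and counted; IC50 by nonlinear least-squares regression, at least three runs in duplicate.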

[6] = molecular target: Delta-type opioid receptor (Rattus norvegicus, UniProt P33533); assay: Binding affinity towards delta opioid receptor was determined in rat brain using [H]-[p-Cl-Phe4]-DPDPE as radioligand; assay type: tissue-based
Summary of the method: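 Rat brain membranes washed in 50 mM Tris-HCl pH 7.4, preincubated 30 min at 25 °C to strip endogenous peptides. Buffer contains BSA, bestatin, bacitracin, captopril and toluenesulfonyl fluoride. Incubation 3 h at 25 °C. Nonspecific binding with 10 μM naltrexone. Filtration, scintillation counting, nonlinear least-squares fit, n ≥ 6.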

Chain of Delta-type opioid receptor (Rattus norvegicus, UniProt P33533) (P33533 whole entry): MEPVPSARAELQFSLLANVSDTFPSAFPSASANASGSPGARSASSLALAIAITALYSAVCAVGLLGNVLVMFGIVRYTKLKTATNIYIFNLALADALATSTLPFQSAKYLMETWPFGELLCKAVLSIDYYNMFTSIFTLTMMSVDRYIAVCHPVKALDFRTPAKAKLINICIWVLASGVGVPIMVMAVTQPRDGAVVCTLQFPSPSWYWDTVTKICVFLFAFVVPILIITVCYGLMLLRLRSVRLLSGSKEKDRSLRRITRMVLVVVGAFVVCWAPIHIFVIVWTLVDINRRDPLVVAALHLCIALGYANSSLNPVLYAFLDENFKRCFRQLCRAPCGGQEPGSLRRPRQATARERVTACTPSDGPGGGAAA
Chain of Delta-type opioid receptor (Mus musculus, UniProt P32300) (P32300 whole entry): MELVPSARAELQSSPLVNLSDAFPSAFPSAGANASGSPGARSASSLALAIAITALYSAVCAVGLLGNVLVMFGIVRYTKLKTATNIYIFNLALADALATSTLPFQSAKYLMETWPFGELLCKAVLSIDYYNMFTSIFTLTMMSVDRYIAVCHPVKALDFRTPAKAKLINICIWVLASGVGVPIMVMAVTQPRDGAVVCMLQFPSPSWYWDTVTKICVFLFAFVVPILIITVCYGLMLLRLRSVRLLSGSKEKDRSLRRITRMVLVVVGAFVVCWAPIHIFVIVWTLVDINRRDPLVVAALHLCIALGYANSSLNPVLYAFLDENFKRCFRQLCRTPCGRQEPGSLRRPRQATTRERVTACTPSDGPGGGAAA
Chain of Mu-type opioid receptor (Rattus norvegicus, UniProt P33535) (P33535 whole entry): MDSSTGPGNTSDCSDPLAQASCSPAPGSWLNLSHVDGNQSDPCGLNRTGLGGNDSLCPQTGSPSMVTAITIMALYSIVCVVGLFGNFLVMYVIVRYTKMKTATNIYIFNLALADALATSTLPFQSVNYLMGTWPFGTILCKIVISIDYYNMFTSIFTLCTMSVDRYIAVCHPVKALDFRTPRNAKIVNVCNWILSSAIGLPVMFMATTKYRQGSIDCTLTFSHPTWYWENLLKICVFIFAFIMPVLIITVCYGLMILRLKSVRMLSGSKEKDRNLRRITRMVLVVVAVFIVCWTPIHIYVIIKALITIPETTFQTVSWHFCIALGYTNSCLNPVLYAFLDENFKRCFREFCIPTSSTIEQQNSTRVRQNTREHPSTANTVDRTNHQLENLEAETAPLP
Chain of Mu-type opioid receptor (Cavia porcellus, UniProt P97266) (P97266 whole entry): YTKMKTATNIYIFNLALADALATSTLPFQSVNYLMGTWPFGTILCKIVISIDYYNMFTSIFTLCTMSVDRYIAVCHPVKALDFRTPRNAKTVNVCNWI

SMILES | IC50 [1] [nM] | IC50 (Mu-type opioid receptor [2]) [nM] | Selectivity [3] | Selectivity [4] | IC50 (Mu-type opioid receptor [5]) [nM] | IC50 [6] [nM]
CC1(C)SSC[C@@H](C(=O)N[C@@H](Cc2ccccc2)C(=O)O)NC(=O)[C@H](Cc2ccccc2)NC(=O)CNC(=O)[C@@H]1NC(=O)[C@@H](N)Cc1ccc(O)cc1 (H-Y[dPen]GFCF-OH; disulfide 2-5) | 0.016 | 82.7 | 5100 | 200 | 280 | 1.4
CC1(C)SSC[C@@H](C(=O)N[C@@H](Cc2ccccc2)C(=O)O)NC(=O)[C@H](Cc2ccc(F)cc2)NC(=O)CNC(=O)[C@@H]1NC(=O)[C@@H](N)Cc1ccc(O)cc1 | 0.028 | 32 | 1100 | 160 | 110 | 0.71
CC1(C)SSC[C@@H](C(=O)N[C@@H](Cc2ccccc2)C(=O)O)NC(=O)[C@H](Cc2ccc(Br)cc2)NC(=O)CNC(=O)[C@@H]1NC(=O)[C@@H](N)Cc1ccc(O)cc1 | 0.028 | 120 | 4300 | 530 | 530 | 1
CC1(C)SSC[C@@H](C(=O)N[C@@H](Cc2ccccc2)C(=O)O)NC(=O)[C@H](Cc2ccc(I)cc2)NC(=O)CNC(=O)[C@@H]1NC(=O)[C@@H](N)Cc1ccc(O)cc1 | 0.3 | 640 | 2100 | 1300 | 1600 | 1.2
CC1(C)SSC[C@@H](C(=O)N[C@@H](Cc2ccccc2)C(=O)O)NC(=O)[C@H](Cc2ccc(Cl)cc2)NC(=O)CNC(=O)[C@@H]1NC(=O)[C@@H](N)Cc1ccc(O)cc1 | 0.076 | 36 | 470 | 160 | 83 | 0.51
CC(C)[C@H](NC(=O)[C@H](CC(=O)O)NC(=O)[C@H](Cc1ccccc1)NC(=O)[C@@H](C)NC(=O)[C@@H](N)Cc1ccc(O)cc1)C(=O)N[C@H](C(=O)NCC(N)=O)C(C)C [DELTORPHIN C] |  | > 1500 |  |  |  | 

From ChEMBL document CHEMBL1127487, “Cyclic enkephalin analogs with exceptional potency at peripheral delta opioid receptors” (J Med Chem, 1994)
